Molecules are shown by their SMILES.

This is an account of results in ChEMBL document CHEMBL1148782, “Inhibitors of tumor progression loci-2 (Tpl2) kinase and tumor necrosis factor alpha (TNF-alpha) production: selectivity and in vivo antiinflammatory activity of novel 8-substituted-4-anilino-6-aminoquinoline-3-carbonitriles” (J Med Chem, 2007).

Data set [1] concerns Monocyte. As to the kind of experiment: Inhibition of LPS-stimulated TNFalpha production in monocytes. It counts as functional, Homo sapiens.
The subject of data set [2] is Blood. The data set is described as follows: Inhibition of LPS-stimulated TNFalpha production in human blood. Format: functional.
Data set [3] concerns the target Mitogen-activated protein kinase 14 (Homo sapiens, UniProt Q16539). As to the kind of experiment: Inhibition of p38alpha.
In data set [4] the target is Protein kinase C alpha type (Homo sapiens, UniProt P17252). The data set is described as follows: Inhibition of PKCalpha.
Data set [5] addresses cAMP-dependent protein kinase (PKA) (Homo sapiens, UniProt P22694+P17612+P22612). As to the kind of experiment: Inhibition of PKA. It counts as protein assay.
The target in data set [6] is MAP kinase-activated protein kinase 2 (Homo sapiens, UniProt P49137). As to the kind of experiment: Inhibition of MK2.
MAP kinase-activated protein kinase 2, sequence (P49137 whole entry): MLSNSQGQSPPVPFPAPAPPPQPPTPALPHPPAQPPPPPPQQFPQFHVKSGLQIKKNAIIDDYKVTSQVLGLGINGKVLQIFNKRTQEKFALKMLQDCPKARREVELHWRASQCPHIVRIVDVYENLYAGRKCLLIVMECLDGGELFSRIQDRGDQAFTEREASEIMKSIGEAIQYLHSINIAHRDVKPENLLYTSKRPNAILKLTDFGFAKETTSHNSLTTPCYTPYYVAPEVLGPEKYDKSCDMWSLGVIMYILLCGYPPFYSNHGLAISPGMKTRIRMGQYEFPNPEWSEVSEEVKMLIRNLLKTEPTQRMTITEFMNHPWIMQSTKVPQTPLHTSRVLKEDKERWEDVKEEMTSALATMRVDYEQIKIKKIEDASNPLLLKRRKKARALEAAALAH
Data set [7] deals with Proto-oncogene tyrosine-protein kinase Src (Homo sapiens, UniProt P12931). The data set is described as follows: Inhibition of Src.
Proto-oncogene tyrosine-protein kinase Src, sequence (P12931 2-536 limits assumed): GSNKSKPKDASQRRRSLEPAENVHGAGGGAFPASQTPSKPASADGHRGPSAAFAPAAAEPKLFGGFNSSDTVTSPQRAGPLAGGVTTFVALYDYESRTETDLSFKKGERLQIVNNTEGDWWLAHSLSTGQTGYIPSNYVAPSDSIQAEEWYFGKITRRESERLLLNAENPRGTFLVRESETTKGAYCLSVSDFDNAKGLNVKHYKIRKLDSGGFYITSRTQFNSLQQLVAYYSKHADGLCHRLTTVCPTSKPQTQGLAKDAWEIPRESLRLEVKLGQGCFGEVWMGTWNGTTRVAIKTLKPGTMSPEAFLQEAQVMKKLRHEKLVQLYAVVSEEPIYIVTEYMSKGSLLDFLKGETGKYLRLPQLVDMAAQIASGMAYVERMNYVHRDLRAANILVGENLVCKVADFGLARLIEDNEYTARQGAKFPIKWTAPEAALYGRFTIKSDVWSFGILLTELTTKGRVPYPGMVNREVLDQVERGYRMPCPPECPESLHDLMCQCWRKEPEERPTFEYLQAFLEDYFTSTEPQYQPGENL
For data set [8], the target named is Ribosomal protein S6 kinase beta-1 (Homo sapiens, UniProt P23443). As to the kind of experiment: Inhibition of S6K.
Ribosomal protein S6 kinase beta-1, sequence (P23443 whole entry): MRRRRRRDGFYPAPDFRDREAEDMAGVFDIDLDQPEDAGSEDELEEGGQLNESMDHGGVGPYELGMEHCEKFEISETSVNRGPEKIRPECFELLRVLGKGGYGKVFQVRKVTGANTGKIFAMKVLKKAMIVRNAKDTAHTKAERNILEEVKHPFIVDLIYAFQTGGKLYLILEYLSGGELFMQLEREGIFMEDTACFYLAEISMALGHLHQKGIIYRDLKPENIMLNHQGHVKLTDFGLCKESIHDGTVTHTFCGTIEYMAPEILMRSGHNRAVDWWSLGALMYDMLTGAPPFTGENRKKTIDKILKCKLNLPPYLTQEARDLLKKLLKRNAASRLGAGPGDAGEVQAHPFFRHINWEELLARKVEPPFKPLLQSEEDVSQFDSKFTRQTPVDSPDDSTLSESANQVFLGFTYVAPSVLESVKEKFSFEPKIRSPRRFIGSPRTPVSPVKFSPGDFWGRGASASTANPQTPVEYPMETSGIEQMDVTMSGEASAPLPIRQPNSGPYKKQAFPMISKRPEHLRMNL
Data set [9] addresses Mitogen-activated protein kinase 8 (Homo sapiens, UniProt P45983). As to the kind of experiment: Inhibition of Jnk1.
Data set [10] concerns the target Glycogen synthase kinase-3 beta (Homo sapiens, UniProt P49841). The data set is described as follows: Inhibition of GSKbeta.
Data set [11] has as its target Tyrosine-protein kinase Lyn (Homo sapiens, UniProt P07948). The data set is described as follows: Inhibition of LYN.
The target in data set [12] is Tyrosine-protein kinase BTK (Homo sapiens, UniProt Q06187). The data set is described as follows: Inhibition of BTK.
Tyrosine-protein kinase BTK, sequence (Q06187 whole entry): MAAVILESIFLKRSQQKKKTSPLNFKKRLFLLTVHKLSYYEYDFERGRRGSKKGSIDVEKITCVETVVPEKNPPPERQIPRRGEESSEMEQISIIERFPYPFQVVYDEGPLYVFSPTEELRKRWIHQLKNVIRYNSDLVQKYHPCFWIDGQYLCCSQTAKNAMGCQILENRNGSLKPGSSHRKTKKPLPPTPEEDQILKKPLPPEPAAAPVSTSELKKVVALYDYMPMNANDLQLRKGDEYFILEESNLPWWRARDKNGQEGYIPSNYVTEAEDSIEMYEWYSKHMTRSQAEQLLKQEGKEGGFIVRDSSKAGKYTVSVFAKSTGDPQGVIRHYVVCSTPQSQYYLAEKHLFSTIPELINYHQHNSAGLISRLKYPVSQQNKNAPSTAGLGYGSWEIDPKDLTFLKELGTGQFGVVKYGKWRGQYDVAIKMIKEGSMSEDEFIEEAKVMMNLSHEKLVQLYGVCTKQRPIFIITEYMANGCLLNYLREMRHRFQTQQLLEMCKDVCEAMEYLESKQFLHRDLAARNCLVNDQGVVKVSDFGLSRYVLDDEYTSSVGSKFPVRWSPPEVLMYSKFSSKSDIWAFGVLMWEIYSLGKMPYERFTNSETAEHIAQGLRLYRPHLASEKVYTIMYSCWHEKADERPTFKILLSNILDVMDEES
The target of data set [13] is Protein kinase C theta type (Homo sapiens, UniProt Q04759). As to the kind of experiment: Inhibition of PKCtheta.
The target of data set [14] is Tyrosine-protein kinase Lck (Homo sapiens, UniProt P06239). The data set is described as follows: Inhibition of LCK.
Data set [15] can be described thus: Plasma clearance in Sprague-Dawley rat at 5 mg/kg, iv. Set-up: dose 5 mg/kg, route intravenous. Format: ADME, organism-based. The gist of the method:
(§1)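 Female Sprague-Dawley rats were dosed by the iv or oral route. Parameters are reported as means of individual-animal pharmacokinetic values.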

Data set [16] is described as follows: Volume of distribution at steady state in Sprague-Dawley rat at 5 mg/kg, iv. It counts as ADME, organism-based. Set-up: dose 5 mg/kg, route intravenous. The settings on record: in vivo, read-out: Vss. The gist of the method:
as §1

Data set [17] is described as follows: Half life in Sprague-Dawley rat at 5 mg/kg, iv. Format: ADME, organism-based. Set-up: dose 5 mg/kg, route intravenous. Particulars: in vivo. The essentials: as §1
The test system of data set [18] is Rattus norvegicus. The data set is described as follows: AUC (0 to infinity) in Sprague-Dawley rat at 25 mg/kg, po. Format: ADME, organism-based, Plasma. Set-up: dose 25 mg/kg, route oral. Particulars: in vivo. The gist of the method:
as §1

The nature of data set [19]: Half life in Sprague-Dawley rat at 25 mg/kg, po. Format: ADME, organism-based. The arrangement: dose 25 mg/kg, route oral. Particulars: in vivo. The essentials: as §1
Data set [20] can be described thus: Bioavailability in Sprague-Dawley rat at 25 mg/kg, po. It counts as ADME, organism-based. The settings on record: in vivo. The gist of the method: as §1
Data set [21] in a line: Permeability at pH 7.4 by PAMPA method. It counts as ADME. The settings on record: read-out: permeability. The gist of the method:
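Passive permeability was measured by high-resolution PAMPA at pH 7.4.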
(PAMPA measures passive passage across an artificial lipid membrane.)

The subject of data set [22] is Rattus norvegicus. As to the kind of experiment: Inhibition of TNFalpha production in Sprague-Dawley rat at 50 mg/kg, po administered 1 hr prior to LPS challenge after 1.5 hrs. It counts as functional.
Data set [23] can be described thus: Plasma concentration in LPS challenged Sprague-Dawley rat at 50 mg/kg, po after 150 mins. The arrangement: dose 50 mg/kg, route oral. Format: ADME, organism-based.
A short description of data set [24]: Plasma concentration in LPS challenged Sprague-Dawley rat at 50 mg/kg, po after 1 hr. It counts as ADME, organism-based. The arrangement: dose 50 mg/kg, route oral.
Data set [25] addresses Cytochrome P450 3A4 (Homo sapiens, UniProt P08684).
Data set [26] is described as follows: physchem. The settings on record: buffer, pH 7.4.
For data set [27], the system named is Rattus norvegicus. As to the kind of experiment: Inhibition of TNFalpha production in Sprague-Dawley rat at 10 mg/kg, po administered 1 hr prior to LPS challenge after 1.5 hrs. Format: functional.
The target in data set [28] is CYP3A4 (Homo sapiens, UniProt P08684). The data set is described as follows: Inhibition of CYP3A4 at 3 uM. It counts as ADME.
CYP3A4, sequence (P08684 whole entry): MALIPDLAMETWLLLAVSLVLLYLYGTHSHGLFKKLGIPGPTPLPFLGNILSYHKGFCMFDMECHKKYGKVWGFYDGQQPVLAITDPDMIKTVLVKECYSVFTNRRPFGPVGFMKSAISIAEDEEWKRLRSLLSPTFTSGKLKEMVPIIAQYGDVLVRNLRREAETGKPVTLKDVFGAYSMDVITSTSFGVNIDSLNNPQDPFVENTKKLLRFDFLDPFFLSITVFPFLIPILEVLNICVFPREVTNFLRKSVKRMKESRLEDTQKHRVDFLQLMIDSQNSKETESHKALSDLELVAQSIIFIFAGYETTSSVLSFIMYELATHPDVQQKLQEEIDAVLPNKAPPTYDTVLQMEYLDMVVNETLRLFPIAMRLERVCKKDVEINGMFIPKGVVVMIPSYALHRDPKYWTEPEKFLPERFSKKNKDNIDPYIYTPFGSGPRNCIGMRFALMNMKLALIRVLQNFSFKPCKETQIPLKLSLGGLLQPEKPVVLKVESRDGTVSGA
Data set [29] addresses Mitogen-activated protein kinase kinase kinase 8 (Homo sapiens, UniProt P41279). The data set is described as follows: Inhibition of Tpl2 by ELISA.
Data set [30] can be described thus: Metabolic stability in rat liver microsomes. Format: ADME, Microsome. The essentials: (§2)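 Compound was incubated with liver microsomes from the stated species. Stability is expressed as parent half-life (t1/2, min). Metabolites were also profiled.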
Data set [31] can be described thus: Metabolic stability in human liver microsomes. Format: ADME, Microsome. The essentials: as §2
(Microsomes from liver hold many membrane-bound enzymes, among them those of drug oxidation.)

Data set [32] in a line: Metabolic stability in mouse liver microsomes. Format: ADME, Microsome. The gist of the method:
as §2

For data set [33], the target named is CaM kinase II (Homo sapiens, UniProt Q13557+Q13555+Q13554+Q9UQM7).

Mitogen-activated protein kinase 14, sequence (Q16539 whole entry): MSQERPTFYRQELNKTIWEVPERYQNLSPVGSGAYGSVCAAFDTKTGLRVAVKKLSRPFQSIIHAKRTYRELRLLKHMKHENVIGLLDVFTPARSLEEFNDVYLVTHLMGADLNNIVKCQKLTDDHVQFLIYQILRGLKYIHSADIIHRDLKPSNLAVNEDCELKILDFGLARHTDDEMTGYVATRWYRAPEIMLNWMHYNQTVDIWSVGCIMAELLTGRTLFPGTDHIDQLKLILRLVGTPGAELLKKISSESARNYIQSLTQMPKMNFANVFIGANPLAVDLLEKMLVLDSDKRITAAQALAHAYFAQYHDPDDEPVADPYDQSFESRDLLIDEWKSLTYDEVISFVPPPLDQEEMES
Mitogen-activated protein kinase 8, sequence (P45983 whole entry): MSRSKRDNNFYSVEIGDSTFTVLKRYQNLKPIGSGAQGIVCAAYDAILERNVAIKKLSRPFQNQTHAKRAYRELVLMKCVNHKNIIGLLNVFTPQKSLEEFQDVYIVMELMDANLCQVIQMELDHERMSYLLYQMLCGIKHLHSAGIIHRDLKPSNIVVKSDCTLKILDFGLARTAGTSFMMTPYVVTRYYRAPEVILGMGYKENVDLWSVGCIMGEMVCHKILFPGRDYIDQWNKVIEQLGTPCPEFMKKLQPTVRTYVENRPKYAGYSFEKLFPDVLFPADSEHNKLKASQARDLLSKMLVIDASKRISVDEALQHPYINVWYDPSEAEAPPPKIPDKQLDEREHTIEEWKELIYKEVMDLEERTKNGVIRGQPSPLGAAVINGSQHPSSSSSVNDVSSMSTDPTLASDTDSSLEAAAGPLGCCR
Tyrosine-protein kinase Lyn, sequence (P07948 whole entry): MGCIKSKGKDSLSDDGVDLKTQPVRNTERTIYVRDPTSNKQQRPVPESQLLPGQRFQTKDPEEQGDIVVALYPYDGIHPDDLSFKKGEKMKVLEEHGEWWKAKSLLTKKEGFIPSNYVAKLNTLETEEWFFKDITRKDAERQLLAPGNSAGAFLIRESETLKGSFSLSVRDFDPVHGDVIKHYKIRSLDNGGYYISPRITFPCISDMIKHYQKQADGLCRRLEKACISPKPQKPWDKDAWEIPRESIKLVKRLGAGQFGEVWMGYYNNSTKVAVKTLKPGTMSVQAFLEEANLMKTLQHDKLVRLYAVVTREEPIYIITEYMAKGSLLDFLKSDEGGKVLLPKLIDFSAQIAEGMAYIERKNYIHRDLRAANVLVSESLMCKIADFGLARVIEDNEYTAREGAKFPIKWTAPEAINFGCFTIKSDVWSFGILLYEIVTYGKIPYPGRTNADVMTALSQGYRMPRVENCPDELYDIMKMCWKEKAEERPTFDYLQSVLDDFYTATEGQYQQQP
Cytochrome P450 3A4, sequence (P08684 whole entry): as the sequence (P08684 whole entry) above

As a reminder, the IC50 is the concentration needed to halve the response being measured. The low end stands for higher potency, the high end for lower potency. The term clearance denotes the rate of elimination divided by the concentration. A high value points to efficient removal. As a reminder, the half-life is the time in which the quantity being followed falls by half. A word on the bioavailability: it is dose-corrected exposure relative to a reference, in per cent. Read a low bioavailability as poor availability. As usually defined, the inhibition in vivo is the percentage by which the read-out fell short of the control. One may read the solubility as the dissolved amount per volume that the medium holds. A low value points to a poorly soluble substance. The molecule `Cn1cnc(CNc2cc(Br)c3ncc(C#N)c(Nc4ccc(F)c(Cl)c4)c3c2)c1` registered an Inhibitory concentration in [1] of 670 nM. In addition, in data set [2], the Activity was 6.3 µM. For the same molecule, the IC50 in data set [3] was greater than 40 µM; in data set [4], greater than 40 µM; in data set [5] it was greater than 100 µM; in data set [6], 87.1 µM; in [7], greater than 40 µM; in data set [8] it was 83.1 µM. The IC50 is 31 µM in data set [9]; greater than 10 µM in data set [10]; greater than 30 µM in data set [11]; greater than 10 µM in [12]; greater than 50 µM in data set [13]; 4.5 µM in data set [14]. Besides, in [25], the IC50 came to 15 µM. The molecule also returned a clearance in data set [15] of 50 mL/min/kg. In data set [16], the Vd stood at 14.1 L/kg. Further, the half-life was 5 h in data set [17] and 4 h in [19]. The same molecule registered an AUC/dose in data set [18] of 142 ng·kg·h/mg/mL. The bioavailability in [20] was found to be 42%. Moreover, the Papp in [21] is less than 5 ×10⁻⁶ cm/s. For the same molecule, the inhibition in vivo at 50 mg/kg in [22] was 50%. In data set [23], this molecule returned a concentration at 2.5 h of 550 nM. Moreover, in data set [24], the concentration at 1 h worked out at 1100 nM. For the same molecule, in [26], the solubility was less than 10 µg/mL.

`CC#CCOc1ccc(S(=O)(=O)N2CCSC(C)(C)[C@@H]2C(=O)NO)cc1` showed an inhibition in vivo at 10 mg/kg in data set [27] of 85%.

The inhibition is the change of the read-out against control, counted positive when it falls. Regarding `CN(C)CCCn1cc(CNc2cc(Br)c3ncc(C#N)c(Nc4ccc(F)c(Cl)c4)c3c2)nn1`, in [1], the Inhibitory concentration is recorded as 221 nM. The Activity in data set [2] came to 3.08 µM. Further, the IC50 in data set [3], in [4], in data set [5], in [6], in data set [7] and in data set [8] was greater than 40 µM throughout. In data set [9], this molecule returned an IC50 greater than 40 µM. Besides, the inhibition at 3 µM in data set [28] came to 66%. The molecule also returned an AUC/dose in data set [18] of less than 10 ng·kg·h/mg/mL. This molecule gave a half-life in data set [19] of 2.6 h.

With `N#Cc1cnc2c(Cl)cc(NCc3cnc[nH]3)cc2c1Nc1ccc(F)c(Cl)c1`, the 50% inhibitory concentration (IC50) came to 0.02 µM in data set [29]; 11.2 µM in [3]; 23.4 µM in data set [4]; 40.1 µM in data set [5]; 40.2 µM in [6]; 19.9 µM in data set [7]. Further, the figures for the IC50 in data set [8] and in data set [33] were greater than 100 µM and greater than 40 µM, respectively. The molecule also yielded an Inhibitory concentration in [1] of 350 nM. Besides, the Activity in data set [2] turned out to be 4.9 µM. The molecule further yielded a clearance in [15] of 19 mL/min/kg. In data set [16], the Vd was determined as 2.4 L/kg. In addition, the half-life in data set [17] is 4.4 h; in data set [19], 8.1 h; in data set [30], 0.583 h; in data set [31], 0.517 h; in data set [32], 0.383 h. For the same molecule, the AUC/dose in data set [18] was 24 ng·kg·h/mg/mL. In data set [20], this molecule gave a bioavailability of 2%. Further, the Papp in data set [21] is less than 5 ×10⁻⁶ cm/s. The molecule also displayed a solubility in data set [26] of less than 10 µg/mL.
